≈ marks a conversion by molar mass, not a printed value.
How the values were obtained:
Staphylococcus aureus [1] = experiment: Antibacterial activity against Staphylococcus aureus ATCC 6538 after 18 hrs; assay type: functional; conditions: ATCC 6538, 18 h
Procedure, shortened: (§1)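 Broth microdilution in Nutrient Broth No. 2; stocks in ethanol diluted to 0.01–128 µg/ml (triclosan) or 0.25–256 µg/ml (glycosides). Overnight 37 °C NB2 cultures diluted 1 in 10^4 in saline and added to the dilutions. Incubation at 37 °C with agitation, OD read every 15 min; MIC is the lowest concentration preventing any OD rise after 18 h.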

Staphylococcus aureus [2] = experiment: Antibacterial activity against Staphylococcus aureus ATCC 6538P after 18 hrs; assay type: functional; procedure, shortened: as §1
Staphylococcus aureus [3] = experiment: Antibacterial activity against Staphylococcus aureus ATCC 9144 after 18 hrs; assay type: functional; conditions: ATCC 9144, 18 h; procedure, shortened: as §1
Staphylococcus aureus [4] = experiment: Antibacterial activity against Staphylococcus aureus ATCC 25923 after 18 hrs; assay type: functional; conditions: ATCC 25923, 18 h; procedure, shortened: as §1
Staphylococcus aureus [5] = experiment: Antibacterial activity against Staphylococcus aureus ATCC 29213 after 18 hrs; assay type: functional; conditions: ATCC 29213, 18 h; procedure, shortened: as §1
Staphylococcus aureus [6] = experiment: Antibacterial activity against Staphylococcus aureus NCTC 13758 after 18 hrs; assay type: functional; conditions: NCTC 13758, 18 h; procedure, shortened: as §1
Staphylococcus aureus [7] = experiment: Antibacterial activity against Staphylococcus aureus OCC 104 after 18 hrs; assay type: functional; conditions: OCC 104, 18 h; procedure, shortened: as §1
Staphylococcus aureus [8] = experiment: Antibacterial activity against Staphylococcus aureus OCC 106 after 18 hrs; assay type: functional; conditions: OCC 106, 18 h; procedure, shortened: as §1
[9] = system: Staphylococcus epidermidis; experiment: Antibacterial activity against Staphylococcus epidermidis 155 after 18 hrs; assay type: functional; conditions: Staphylococcus epidermidis, 155, 18 h; procedure, shortened: as §1
[10] = system: Staphylococcus epidermidis; experiment: Antibacterial activity against Staphylococcus epidermidis ATCC 12228 after 18 hrs; assay type: functional; conditions: ATCC 12228, 18 h; procedure, shortened: as §1
[11] = system: Staphylococcus epidermidis; experiment: Antibacterial activity against Staphylococcus epidermidis ATCC 14990 after 18 hrs; assay type: functional; conditions: ATCC 14990, 18 h; procedure, shortened: as §1
[12] = system: Staphylococcus haemolyticus; experiment: Antibacterial activity against Staphylococcus haemolyticus OCC 2223 after 18 hrs; assay type: functional; conditions: OCC 2223, 18 h
Procedure, shortened: (§2)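 Broth microdilution in Nutrient Broth No. 2. Ethanol stocks were diluted in broth to 0.01–128 µg/ml for triclosan and 0.25–256 µg/ml for glycosides. Overnight 37°C NB2 cultures were diluted 1 in 10^4 in saline and added to the wells. Plates were incubated at 37°C with OD read every 15 min after agitation. MIC was the lowest concentration giving no OD increase at 18 h.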

[13] = system: Staphylococcus saprophyticus; experiment: Antibacterial activity against Staphylococcus saprophyticus ATCC 15305 after 18 hrs; assay type: functional; conditions: ATCC 15305, 18 h; procedure, shortened: as §2
Streptococcus agalactiae = experiment: Antibacterial activity against Streptococcus agalactiae OCC 182 after 18 hrs; assay type: functional; conditions: OCC 182, 18 h; procedure, shortened: as §2
Streptococcus pneumoniae [14] = experiment: Antibacterial activity against Streptococcus pneumoniae 6305 after 18 hrs; assay type: functional; conditions: Streptococcus pneumoniae, 6305, 18 h; procedure, shortened: as §2
Streptococcus pneumoniae [15] = experiment: Antibacterial activity against Streptococcus pneumoniae ATCC 49619 after 18 hrs; assay type: functional; conditions: ATCC 49619, 18 h; procedure, shortened: as §2
Streptococcus pyogenes = experiment: Antibacterial activity against Streptococcus pyogenes ATCC 19615 after 18 hrs; assay type: functional; conditions: ATCC 19615, 18 h; procedure, shortened: as §2
Streptococcus viridans = experiment: Antibacterial activity against Streptococcus viridans OCC 234 after 18 hrs; assay type: functional; conditions: OCC 234, 18 h; procedure, shortened: as §2
[16] = system: Salmonella enterica subsp. enterica serovar Abony; experiment: Antibacterial activity against Salmonella enterica subspecies enterica serotype Abony NCTC 6017 after 18 hrs; assay type: functional; conditions: NCTC 6017, 18 h; procedure, shortened: as §1
[17] = Antibacterial activity against Salmonella enterica subspecies enterica serotype Arizonae OCC 706 after 18 hrs; assay type: functional, Salmonella enterica subsp. enterica serovar Arizonae; conditions: OCC 706, 18 h; procedure, shortened: as §1
[18] = Antibacterial activity against Salmonella enterica subspecies enterica serotype Dublin OCC 627 after 18 hrs; assay type: functional, Salmonella enterica subsp. enterica serovar Dublin; conditions: OCC 627, 18 h; procedure, shortened: as §1
Salmonella enteritidis = experiment: Antibacterial activity against Salmonella enterica subspecies enterica serotype Enteritidis 13076 after 18 hrs; assay type: functional, Salmonella enterica subsp. enterica serovar Enteritidis; conditions: Salmonella enterica, 13076, 18 h; procedure, shortened: as §1
[19] = Antibacterial activity against Salmonella enterica subspecies enterica serotype Indiana OCC 597 after 18 hrs; assay type: functional, Salmonella enterica subsp. enterica serovar Indiana; conditions: OCC 597, 18 h; procedure, shortened: as §1
[20] = Antibacterial activity against Salmonella enterica subspecies enterica serotype Infantis OCC 2133 after 18 hrs; assay type: functional, Salmonella enterica subsp. enterica serovar Infantis; conditions: OCC 2133, 18 h; procedure, shortened: as §1
[21] = Antibacterial activity against Salmonella enterica subspecies enterica serotype Nottingham NCTC 7832 after 18 hrs; assay type: functional, Salmonella enterica subsp. enterica serovar Nottingham; conditions: NCTC 7832, 18 h; procedure, shortened: as §1
[22] = Antibacterial activity against Salmonella enterica subspecies enterica serotype Poona NCTC 4840 after 18 hrs; assay type: functional, Salmonella enterica subsp. enterica serovar Poona; conditions: NCTC 4840, 18 h; procedure, shortened: as §1
[23] = Antibacterial activity against Salmonella enterica subspecies enterica serotype Pullorum OCC 273 after 18 hrs; assay type: functional, Salmonella enterica subsp. enterica serovar Pullorum; conditions: OCC 273, 18 h; procedure, shortened: as §1
Salmonella typhimurium = experiment: Antibacterial activity against Salmonella enterica subspecies enterica serotype typhimurium ATCC 14028 after 18 hrs; assay type: functional, Salmonella enterica subsp. enterica serovar Typhimurium; conditions: ATCC 14028, 18 h; procedure, shortened: as §1
[24] = Antibacterial activity against Salmonella enterica subspecies enterica serotype Virchow NCTC 5742 after 18 hrs; assay type: functional, Salmonella enterica subsp. enterica serovar Virchow; conditions: NCTC 5742, 18 h; procedure, shortened: as §1

MIC (Staphylococcus aureus [1]): 4 to 8 µg/mL (≈ 9.49 to 19 µM)
MIC (Staphylococcus aureus [2]): 4 to 8 µg/mL (≈ 9.49 to 19 µM)
MIC (Staphylococcus aureus [3]): 4 to 8 µg/mL (≈ 9.49 to 19 µM)
MIC (Staphylococcus aureus [4]): 4 to 8 µg/mL (≈ 9.49 to 19 µM)
MIC (Staphylococcus aureus [5]): 4 to 8 µg/mL (≈ 9.49 to 19 µM)
MIC (Staphylococcus aureus [6]): 4 to 8 µg/mL (≈ 9.49 to 19 µM)
MIC (Staphylococcus aureus [7]): 4 to 8 µg/mL (≈ 9.49 to 19 µM)
MIC (Staphylococcus aureus [8]): 4 to 8 µg/mL (≈ 9.49 to 19 µM)
MIC [9]: 8 to 16 µg/mL (≈ 19 to 37.9 µM)
MIC [10]: 8 to 16 µg/mL (≈ 19 to 37.9 µM)
MIC [11]: 8 to 16 µg/mL (≈ 19 to 37.9 µM)
MIC [13]: 64 µg/mL (≈ 152 µM)
MIC (Streptococcus agalactiae): 128 µg/mL (≈ 304 µM)
MIC (Streptococcus pneumoniae [14]): 64 µg/mL (≈ 152 µM)
MIC (Streptococcus pneumoniae [15]): 64 µg/mL (≈ 152 µM)
MIC (Streptococcus pyogenes): 32 µg/mL (≈ 75.9 µM)
MIC (Streptococcus viridans): 128 µg/mL (≈ 304 µM)
MIC [16]: 32 to 64 µg/mL (≈ 75.9 to 152 µM)
MIC [17]: 32 to 64 µg/mL (≈ 75.9 to 152 µM)
MIC [18]: 32 to 64 µg/mL (≈ 75.9 to 152 µM)
MIC (Salmonella enteritidis): 32 to 64 µg/mL (≈ 75.9 to 152 µM)
MIC [19]: 32 to 64 µg/mL (≈ 75.9 to 152 µM)
MIC [20]: 32 to 64 µg/mL (≈ 75.9 to 152 µM)
MIC [21]: 32 to 64 µg/mL (≈ 75.9 to 152 µM)
MIC [22]: 32 to 64 µg/mL (≈ 75.9 to 152 µM)
MIC [23]: 32 to 64 µg/mL (≈ 75.9 to 152 µM)
MIC (Salmonella typhimurium): 32 to 64 µg/mL (≈ 75.9 to 152 µM)
MIC [24]: 32 to 64 µg/mL (≈ 75.9 to 152 µM)
SMILES: O[C@@H]1[C@H](Oc2cc(Cl)ccc2Oc2ccc(Cl)cc2Cl)OC[C@@H](O)[C@H]1O
MIC [12]: 128 µg/mL (≈ 304 µM)

From ChEMBL document CHEMBL4325893, “Synthesis and antibacterial profiles of targeted triclosan derivatives” (2019)
